Laboratory results taken from ChEMBL document CHEMBL1126560, “Endothelin-1 analogues substituted at both position 18 and 19: highly potent endothelin antagonists with no selectivity for either receptor subtype ETA or ETB” (J Med Chem, 1993).

Target: T1, Endothelin receptor type B (Bos taurus, UniProt P28088)
T1 sequence (P28088 whole entry): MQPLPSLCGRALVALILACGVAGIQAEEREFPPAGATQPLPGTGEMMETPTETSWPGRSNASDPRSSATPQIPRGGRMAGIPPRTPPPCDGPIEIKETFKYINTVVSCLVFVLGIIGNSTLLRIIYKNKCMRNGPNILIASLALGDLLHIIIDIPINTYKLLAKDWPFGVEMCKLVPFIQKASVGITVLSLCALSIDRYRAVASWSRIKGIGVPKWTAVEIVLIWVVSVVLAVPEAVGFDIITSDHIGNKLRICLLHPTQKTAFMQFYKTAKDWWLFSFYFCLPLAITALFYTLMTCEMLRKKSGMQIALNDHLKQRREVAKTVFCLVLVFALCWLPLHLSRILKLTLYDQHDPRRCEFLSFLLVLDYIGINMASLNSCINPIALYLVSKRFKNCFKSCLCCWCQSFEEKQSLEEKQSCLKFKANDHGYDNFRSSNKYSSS
Experiment: Tested for the competitive binding versus [125I]- ET-1 determined in bovine cerebrum membrane for Endothelin B receptor
Assay type: cell membranes
In short: (§1)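 Membranes (porcine cardiac ventricle at 12 μg/mL for ETA; bovine cerebrum at 150 μg/mL for ETB) in pH 7.2 Tris/EGTA/Mg acetate/0.1% BSA buffer with protease inhibitors. Incubated with 100 pM [125I]ET-1 and varied compound for 1 h at 25 °C, then filtered and counted by gamma counter. IC50 given as mean ± SEM of ≥3 determinations.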

Compound | IC50
CC[C@H](C)[C@H](NC(=O)[C@H](CC(=O)O)NC(=O)[C@H](CC(C)C)NC(=O)[C@H](Cc1cnc[nH]1)NC(=O)[C@@H]1CSSC[C@H](NC(=O)[C@H](CCC(=O)O)NC(=O)[C@H](CCCCN)NC(=O)[C@H](CC(=O)O)NC(=O)[C@H](CCSC)NC(=O)[C@H](CC(C)C)NC(=O)[C@H](CO)NC(=O)[C@H](CO)NC(=O)[C@@H]2CSSC[C@H](N)C(=O)N[C@@H](CO)C(=O)N2)C(=O)N[C@@H](C(C)C)C(=O)N[C@@H](Cc2ccc(O)cc2)C(=O)N[C@@H](Cc2ccccc2)C(=O)N1)C(=O)N[C@H](C(=O)N[C@@H](Cc1c[nH]c2ccccc12)C(=O)O)[C@@H](C)CC | 0.093 nM
CC[C@H](C)[C@H](NC(=O)[C@H](CC(C)C)NC(=O)[C@H](CC(=O)O)NC(=O)[C@H](CC(C)C)NC(=O)[C@H](Cc1c[nH]cn1)NC(=O)[C@@H]1CSSC[C@H](N)C(=O)N[C@@H](CO)C(=O)N[C@H]2CSSC[C@H](NC(=O)[C@H](CCC(=O)O)NC(=O)[C@H](CCCCN)NC(=O)[C@H](CC(=O)O)NC(=O)[C@H](CCSC)NC(=O)[C@H](CC(C)C)NC(=O)[C@H](CO)NC(=O)[C@H](CO)NC2=O)C(=O)N[C@@H](C(C)C)C(=O)N[C@@H](Cc2ccc(O)cc2)C(=O)N[C@@H](Cc2ccccc2)C(=O)N1)C(=O)N[C@@H](Cc1c[nH]c2ccccc12)C(=O)O | 0.17 nM

Target: T2, Endothelin-1 receptor (Sus scrofa, UniProt Q29010)
T2 sequence (Q29010 whole entry): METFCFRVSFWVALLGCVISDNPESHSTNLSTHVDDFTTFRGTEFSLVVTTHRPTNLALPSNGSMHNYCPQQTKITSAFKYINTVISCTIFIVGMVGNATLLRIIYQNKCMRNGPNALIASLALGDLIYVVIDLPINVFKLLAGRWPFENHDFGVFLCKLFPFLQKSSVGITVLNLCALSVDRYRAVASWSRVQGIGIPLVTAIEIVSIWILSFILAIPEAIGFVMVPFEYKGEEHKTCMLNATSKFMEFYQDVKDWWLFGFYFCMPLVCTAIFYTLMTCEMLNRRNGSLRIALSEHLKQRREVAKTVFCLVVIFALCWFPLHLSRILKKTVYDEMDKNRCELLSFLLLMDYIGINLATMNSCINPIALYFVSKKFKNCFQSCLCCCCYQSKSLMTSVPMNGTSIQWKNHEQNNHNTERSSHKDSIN
Experiment: Tested for the competitive binding versus [125I]- ET-1 determined in porcine cardiac ventricular membrane for Endothelin A receptor
In short: as §1

Compound | IC50
CCC[C@H](NC(=O)[C@@H](NC(=O)[C@H](CC(C)C)NC(=O)[C@H](Cc1cnc[nH]1)NC(=O)[C@@H]1CSSC[C@H](N)C(=O)N[C@@H](CO)C(=O)N[C@H]2CSSC[C@H](NC(=O)[C@H](CCC(=O)O)NC(=O)[C@H](CCCCN)NC(=O)[C@H](CC(=O)O)NC(=O)[C@H](CCSC)NC(=O)[C@H](CC(C)C)NC(=O)[C@H](CO)NC(=O)[C@H](CO)NC2=O)C(=O)N[C@@H](C(C)C)C(=O)N[C@@H](Cc2ccc(O)cc2)C(=O)N[C@@H](Cc2ccccc2)C(=O)N1)[C@@H](C)O)C(=O)N[C@H](C(=O)N[C@@H](Cc1c[nH]c2ccccc12)C(=O)O)[C@@H](C)CC | 0.2 nM
CC[C@H](C)[C@H](NC(=O)[C@H](CC(=O)O)NC(=O)[C@H](CC(C)C)NC(=O)[C@H](Cc1cnc[nH]1)NC(=O)[C@@H]1CSSC[C@H](NC(=O)[C@H](CCC(=O)O)NC(=O)[C@H](CCCCN)NC(=O)[C@H](CC(=O)O)NC(=O)[C@H](CCSC)NC(=O)[C@H](CC(C)C)NC(=O)[C@H](CO)NC(=O)[C@H](CO)NC(=O)[C@@H]2CSSC[C@H](N)C(=O)N[C@@H](CO)C(=O)N2)C(=O)N[C@@H](C(C)C)C(=O)N[C@@H](Cc2ccc(O)cc2)C(=O)N[C@@H](Cc2ccccc2)C(=O)N1)C(=O)N[C@H](C(=O)N[C@@H](Cc1c[nH]c2ccccc12)C(=O)O)[C@@H](C)CC | 5.9 nM
CC[C@H](C)[C@H](NC(=O)[C@H](CC(C)C)NC(=O)[C@H](CC(=O)O)NC(=O)[C@H](CC(C)C)NC(=O)[C@H](Cc1c[nH]cn1)NC(=O)[C@@H]1CSSC[C@H](N)C(=O)N[C@@H](CO)C(=O)N[C@H]2CSSC[C@H](NC(=O)[C@H](CCC(=O)O)NC(=O)[C@H](CCCCN)NC(=O)[C@H](CC(=O)O)NC(=O)[C@H](CCSC)NC(=O)[C@H](CC(C)C)NC(=O)[C@H](CO)NC(=O)[C@H](CO)NC2=O)C(=O)N[C@@H](C(C)C)C(=O)N[C@@H](Cc2ccc(O)cc2)C(=O)N[C@@H](Cc2ccccc2)C(=O)N1)C(=O)N[C@@H](Cc1c[nH]c2ccccc12)C(=O)O | 0.75 nM
CC[C@H](C)[C@H](NC(=O)[C@@H](NC(=O)[C@@H](NC(=O)[C@H](CC(C)C)NC(=O)[C@H](Cc1c[nH]cn1)NC(=O)[C@@H]1CSSC[C@H](N)C(=O)N[C@@H](CO)C(=O)N[C@H]2CSSC[C@H](NC(=O)[C@H](CCC(=O)O)NC(=O)[C@H](CCCCN)NC(=O)[C@H](CC(=O)O)NC(=O)[C@H](CCSC)NC(=O)[C@H](CC(C)C)NC(=O)[C@H](CO)NC(=O)[C@H](CO)NC2=O)C(=O)N[C@@H](C(C)C)C(=O)N[C@@H](Cc2ccc(O)cc2)C(=O)N[C@@H](Cc2ccccc2)C(=O)N1)[C@@H](C)O)C(C)C)C(=O)N[C@@H](Cc1c[nH]c2ccccc12)C(=O)O | 0.18 nM

Target: T3, Endothelin-1 receptor (Sus scrofa) (UniProt Q29010)
T3 sequence (whole entry): T2 sequence (Q29010 whole entry)
Experiment: Endothelin A receptor agonist activity as maximum vasoconstriction in porcine coronary artery
Assay type: functional, tissue-based
In short: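 Porcine right coronary artery, endothelium-denuded helical strips in Krebs-Henseleit, 37 °C, isometric tension. Compound applied cumulatively, up to 1 μM. Maximal contraction expressed as % of 60 mM KCl-induced tension; n in parentheses.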

Compound | Max vasoconstriction
CC[C@H](C)[C@H](NC(=O)[C@@H](NC(=O)[C@H](CC(C)C)NC(=O)[C@H](Cc1c[nH]cn1)NC(=O)[C@@H]1CSSC[C@@H](N)C(=O)N[C@@H](CO)C(=O)N[C@@H]2CSSC[C@@H](NC(=O)[C@H](CCC(=O)O)NC(=O)[C@@H](CCCCN)NC(=O)[C@H](CC(=O)O)NC(=O)[C@@H](CCSC)NC(=O)[C@H](CC(C)C)NC(=O)[C@@H](CO)NC(=O)[C@H](CO)NC2=O)C(=O)N[C@@H](C(C)C)C(=O)N[C@H](Cc2ccc(O)cc2)C(=O)N[C@@H](Cc2ccccc2)C(=O)N1)[C@@H](C)O)C(=O)N[C@H](C(=O)N[C@@H](Cc1c[nH]c2ccccc12)C(=O)O)[C@@H](C)CC | 76
CCC[C@H](NC(=O)[C@@H](NC(=O)[C@H](CC(C)C)NC(=O)[C@H](Cc1c[nH]cn1)NC(=O)[C@@H]1CSSC[C@@H](N)C(=O)N[C@@H](CO)C(=O)N[C@@H]2CSSC[C@@H](NC(=O)[C@H](CCC(=O)O)NC(=O)[C@@H](CCCCN)NC(=O)[C@H](CC(=O)O)NC(=O)[C@@H](CCSC)NC(=O)[C@H](CC(C)C)NC(=O)[C@@H](CO)NC(=O)[C@H](CO)NC2=O)C(=O)N[C@@H](C(C)C)C(=O)N[C@H](Cc2ccc(O)cc2)C(=O)N[C@@H](Cc2ccccc2)C(=O)N1)[C@@H](C)O)C(=O)N[C@H](C(=O)N[C@@H](Cc1c[nH]c2ccccc12)C(=O)O)[C@@H](C)CC | 112
CC[C@H](C)[C@H](NC(=O)[C@H](CC(=O)O)NC(=O)[C@H](CC(C)C)NC(=O)[C@H](Cc1c[nH]cn1)NC(=O)[C@@H]1CSSC[C@@H](NC(=O)[C@H](CCC(=O)O)NC(=O)[C@@H](CCCCN)NC(=O)[C@H](CC(=O)O)NC(=O)[C@@H](CCSC)NC(=O)[C@H](CC(C)C)NC(=O)[C@@H](CO)NC(=O)[C@H](CO)NC(=O)[C@H]2CSSC[C@@H](N)C(=O)N[C@@H](CO)C(=O)N2)C(=O)N[C@@H](C(C)C)C(=O)N[C@H](Cc2ccc(O)cc2)C(=O)N[C@@H](Cc2ccccc2)C(=O)N1)C(=O)N[C@H](C(=O)N[C@@H](Cc1c[nH]c2ccccc12)C(=O)O)[C@@H](C)CC | > 80
CC[C@H](C)[C@H](NC(=O)[C@H](CC(C)C)NC(=O)[C@H](CC(C)C)NC(=O)[C@H](Cc1c[nH]cn1)NC(=O)[C@@H]1CSSC[C@@H](N)C(=O)N[C@@H](CO)C(=O)N[C@@H]2CSSC[C@@H](NC(=O)[C@H](CCC(=O)O)NC(=O)[C@@H](CCCCN)NC(=O)[C@H](CC(=O)O)NC(=O)[C@@H](CCSC)NC(=O)[C@H](CC(C)C)NC(=O)[C@@H](CO)NC(=O)[C@H](CO)NC2=O)C(=O)N[C@@H](C(C)C)C(=O)N[C@H](Cc2ccc(O)cc2)C(=O)N[C@@H](Cc2ccccc2)C(=O)N1)C(=O)N[C@H](C(=O)N[C@@H](Cc1c[nH]c2ccccc12)C(=O)O)[C@@H](C)CC | 0
CC[C@H](C)[C@H](NC(=O)[C@@H](NC(=O)[C@@H](NC(=O)[C@H](CC(C)C)NC(=O)[C@H](Cc1c[nH]cn1)NC(=O)[C@@H]1CSSC[C@@H](N)C(=O)N[C@@H](CO)C(=O)N[C@@H]2CSSC[C@@H](NC(=O)[C@H](CCC(=O)O)NC(=O)[C@@H](CCCCN)NC(=O)[C@H](CC(=O)O)NC(=O)[C@@H](CCSC)NC(=O)[C@H](CC(C)C)NC(=O)[C@@H](CO)NC(=O)[C@H](CO)NC2=O)C(=O)N[C@@H](C(C)C)C(=O)N[C@H](Cc2ccc(O)cc2)C(=O)N[C@@H](Cc2ccccc2)C(=O)N1)[C@@H](C)O)C(C)C)C(=O)N[C@@H](Cc1c[nH]c2ccccc12)C(=O)O | 128
CC[C@H](C)[C@H](NC(=O)[C@H](CC(C)(C)C)NC(=O)[C@@H](NC(=O)[C@H](CC(C)C)NC(=O)[C@H](Cc1c[nH]cn1)NC(=O)[C@@H]1CSSC[C@@H](N)C(=O)N[C@@H](CO)C(=O)N[C@@H]2CSSC[C@@H](NC(=O)[C@H](CCC(=O)O)NC(=O)[C@@H](CCCCN)NC(=O)[C@H](CC(=O)O)NC(=O)[C@@H](CCSC)NC(=O)[C@H](CC(C)C)NC(=O)[C@@H](CO)NC(=O)[C@H](CO)NC2=O)C(=O)N[C@@H](C(C)C)C(=O)N[C@H](Cc2ccc(O)cc2)C(=O)N[C@@H](Cc2ccccc2)C(=O)N1)[C@@H](C)O)C(=O)N[C@@H](Cc1c[nH]c2ccccc12)C(=O)O | 0
CC[C@H](C)[C@H](NC(=O)[C@H](CC(C)C)NC(=O)[C@H](CC(=O)O)NC(=O)[C@H](CC(C)C)NC(=O)[C@H](Cc1c[nH]cn1)NC(=O)[C@@H]1CSSC[C@@H](N)C(=O)N[C@@H](CO)C(=O)N[C@@H]2CSSC[C@@H](NC(=O)[C@H](CCC(=O)O)NC(=O)[C@@H](CCCCN)NC(=O)[C@H](CC(=O)O)NC(=O)[C@@H](CCSC)NC(=O)[C@H](CC(C)C)NC(=O)[C@@H](CO)NC(=O)[C@H](CO)NC2=O)C(=O)N[C@@H](C(C)C)C(=O)N[C@H](Cc2ccc(O)cc2)C(=O)N[C@@H](Cc2ccccc2)C(=O)N1)C(=O)N[C@@H](Cc1c[nH]c2ccccc12)C(=O)O | 73
CC[C@H](C)[C@H](NC(=O)[C@H](CC(=O)O)NC(=O)[C@H](CC(C)C)NC(=O)[C@H](Cc1c[nH]cn1)NC(=O)[C@@H]1CSSC[C@@H](N)C(=O)N[C@H](CO)C(=O)N[C@H]2CSSC[C@@H](NC(=O)[C@H](CCC(=O)O)NC(=O)[C@H](CCCCN)NC(=O)[C@@H](CC(=O)O)NC(=O)[C@H](CCSC)NC(=O)[C@@H](CC(C)C)NC(=O)[C@H](CO)NC(=O)[C@@H](CO)NC2=O)C(=O)N[C@@H](C(C)C)C(=O)N[C@H](Cc2ccc(O)cc2)C(=O)N[C@@H](Cc2ccccc2)C(=O)N1)C(=O)N[C@H](C(=O)N[C@@H](Cc1c[nH]c2ccccc12)C(=O)O)[C@@H](C)CC | 120
